≈ marks a conversion by molar mass, not a printed value.
Legend:
[1] = molecular target: T1, Protein kinase C theta type (Homo sapiens, UniProt Q04759); assay: Inhibition of recombinant human full length PKCtheta using biotin-labelled STK substrate-1 as substrate after 60 mins by fluorescence assay
[2] = Aqueous solubility of the compound at pH 6.8 at 130 uM after 20 hrs by HPLC analysis; format: physicochemical; conditions: aqueous solution
How it was run: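 DMSO stock diluted to 130 μM with pH 6.8 aqueous buffer. Incubated 20 h at 25 °C, precipitate removed by filtration, filtrate concentration measured by HPLC.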

[3] = molecular target: T1, Protein kinase C theta type; assay: Inhibition of PKCtheta in human Jurkat cells assessed as reduction in IL2 production after 14 hrs by luciferase reporter gene assay; format: cell-based
How it was run: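 Jurkat cells transiently transfected with a pGL3-IL2 promoter firefly luciferase plasmid. Stimulated with anti-CD3 plus anti-CD28 antibodies in the presence of compound for 14 h, then luciferase substrate added. IC50 from duplicates in one experiment.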

CYP3A4 = CYP3A4 (Homo sapiens, UniProt P08684); assay: Time-dependent inhibition of CYP3A4 in human liver microsomes assessed as residual activity at 5 uM using midazolam as substrate preincubated for 30 mins followed by substrate addition and measured after 20 mins in presence of NADPH by LC-MS/MS analysis relative to control; format: ADME; conditions: probe midazolam, read-out: Activity
How it was run: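 Human liver microsomes at 0.1 mg/mL in 100 mM potassium sodium phosphate (pH 7.4) with 1 mM NADPH and 0.1 mM EDTA, compound at 5 μM. Midazolam added either with no preincubation or after 30 min preincubation at 37 °C. Reaction run 20 min at 37 °C and stopped with acetonitrile. Residual activity is 30-min activity as a percentage of 0-min activity.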

[4] = Tmax in Sprague-Dawley rat at 1 mg/kg, po by LC-MS/MS analysis; format: ADME, organism-based; conditions: in vivo
How it was run: (§1)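 Female SD rats, 1 mg/kg given as a single i.v. or oral dose in DMF/propylene glycol/1N HCl/saline (25/25/0.2/49.8). Blood sampled at multiple times up to 24 h. Unchanged compound in plasma measured by LC-MS/MS. Parameters derived by noncompartmental analysis. F taken as the AUC ratio of oral to i.v. dosing. Each value is the mean of three animals.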

[5] = Cmax in Sprague-Dawley rat at 1 mg/kg, po by LC-MS/MS analysis; format: ADME, organism-based; set-up: dose 1 mg/kg, route oral; conditions: in vivo; how it was run: as §1
Rattus norvegicus = assay: Immunosuppressive activity in Lewis rat transplanted with ACI rat cardiac tissue assessed as reduction in graft rejection by measuring mean survival days at 1 mg/kg, po administered for 14 consecutive days co-treated with tacrolimus (reference value: 7 days); format: functional
How it was run: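 ACI donor hearts into Lewis recipients, abdominal vascularized heterotopic transplant under aseptic conditions; pentobarbital 40 mg/kg i.p. anaesthesia. Agent in propylene glycol, given orally with tacrolimus (0.02 mg/kg) for 14 consecutive days starting on operation day. Graft survival recorded per animal and median survival time reported (n = 9).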

[6] = Oral bioavailability in Sprague-Dawley rat at 1 mg/kg by LC-MS/MS analysis; format: ADME, organism-based; conditions: in vivo; how it was run: as §1
[7] = Volume of distribution at steady state in Sprague-Dawley rat at 1 mg/kg, iv by LC-MS/MS analysis; format: ADME, organism-based; conditions: in vivo, read-out: Vdss; how it was run: as §1
[8] = AUC (0 to 24 hrs) in Sprague-Dawley rat at 1 mg/kg, po by LC-MS/MS analysis; format: ADME, organism-based; set-up: time < 24 hr, dose 1 mg/kg, route oral; conditions: in vivo; how it was run: as §1
[9] = AUC (0 to 24 hrs) in Sprague-Dawley rat at 1 mg/kg, iv by LC-MS/MS analysis; format: ADME, organism-based; set-up: time < 24 hr, dose 1 mg/kg, route intravenous; conditions: in vivo; how it was run: as §1
[10] = Elimination half life in Sprague-Dawley rat at 1 mg/kg, iv by LC-MS/MS analysis; format: ADME, organism-based; conditions: in vivo, read-out: beta t1/2 (converted); how it was run: as §1
[11] = Total clearance in Sprague-Dawley rat at 1 mg/kg, iv by LC-MS/MS analysis; format: ADME, organism-based; conditions: in vivo; how it was run: as §1

T1 sequence (Q04759 whole entry): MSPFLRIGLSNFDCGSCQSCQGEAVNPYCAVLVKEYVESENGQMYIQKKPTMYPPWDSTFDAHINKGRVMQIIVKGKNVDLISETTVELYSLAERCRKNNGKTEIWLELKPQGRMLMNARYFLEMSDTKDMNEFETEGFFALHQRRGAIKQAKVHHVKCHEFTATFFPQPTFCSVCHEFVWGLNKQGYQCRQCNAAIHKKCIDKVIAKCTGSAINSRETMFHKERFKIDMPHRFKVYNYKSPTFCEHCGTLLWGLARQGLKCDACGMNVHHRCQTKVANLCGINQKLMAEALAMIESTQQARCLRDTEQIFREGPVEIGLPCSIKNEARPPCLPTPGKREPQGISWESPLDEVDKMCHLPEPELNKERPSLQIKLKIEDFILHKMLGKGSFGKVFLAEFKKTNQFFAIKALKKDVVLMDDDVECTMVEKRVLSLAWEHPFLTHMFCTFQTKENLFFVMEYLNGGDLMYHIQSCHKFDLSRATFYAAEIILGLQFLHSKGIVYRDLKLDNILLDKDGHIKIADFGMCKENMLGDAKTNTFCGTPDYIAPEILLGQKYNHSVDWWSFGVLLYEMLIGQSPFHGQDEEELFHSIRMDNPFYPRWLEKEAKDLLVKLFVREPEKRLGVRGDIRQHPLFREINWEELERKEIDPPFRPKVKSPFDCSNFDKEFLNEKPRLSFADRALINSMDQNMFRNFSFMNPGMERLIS
Sequence of CYP3A4 (P08684 whole entry): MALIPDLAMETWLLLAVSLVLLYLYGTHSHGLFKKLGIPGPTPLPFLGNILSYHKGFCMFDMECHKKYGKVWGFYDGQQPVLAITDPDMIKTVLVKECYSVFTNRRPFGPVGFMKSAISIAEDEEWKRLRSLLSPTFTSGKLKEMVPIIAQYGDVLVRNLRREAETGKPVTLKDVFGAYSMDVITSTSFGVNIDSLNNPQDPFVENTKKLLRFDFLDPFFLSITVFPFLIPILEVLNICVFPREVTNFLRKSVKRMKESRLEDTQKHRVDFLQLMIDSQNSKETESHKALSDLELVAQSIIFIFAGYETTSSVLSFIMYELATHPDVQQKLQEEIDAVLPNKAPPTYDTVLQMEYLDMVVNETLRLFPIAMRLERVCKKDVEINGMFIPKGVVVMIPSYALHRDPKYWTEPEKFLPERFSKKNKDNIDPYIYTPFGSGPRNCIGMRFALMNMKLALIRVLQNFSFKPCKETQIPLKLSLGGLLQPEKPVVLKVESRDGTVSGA

Row | IC50 [1] [nM] | solubility at 20 h, 130 µM [2] [µM] | IC50 [3] [nM] | activity at 20 min, 5 µM (CYP3A4) [%] | SMILES | other results
1 | 0.59 | > 100 | 18 | 87 | CC(C)Oc1ncccc1CNc1ncc(C#N)c(NCC23CC4CC(C2)C(NC[C@H]2CC[C@H](O)CC2)C(C4)C3)n1 (stereo not given in full) | 
2 | 1.9 | > 50 | 43 | 94 | COc1ncccc1CNc1ncc(C#N)c(NCC23CC4CC(C2)C(NC[C@H]2CC[C@H](O)CC2)C(C4)C3)n1 (stereo not given in full) | 
3 | 0.7 |  |  | 36 | N#Cc1cnc(NCc2ccccc2OC(F)(F)F)nc1NCC12CC3CC(C1)C(NCCO)C(C3)C2 (stereo not given) | 
4 | 0.23 | < 1 | 3 | 66 | CC(C)Sc1ncccc1CNc1ncc(C#N)c(NCC23CC4CC(C2)C(NC[C@H]2CC[C@H](O)CC2)C(C4)C3)n1 (stereo not given in full) | 
5 | 0.1 |  |  | 59 | N#Cc1cnc(NCc2ccccc2OC(F)(F)F)nc1NCC12CC3CC(C1)C(N[C@H]1CC[C@H](N)CC1)C(C3)C2 (stereo not given in full) | 
6 | 0.46 | 16 (≈ 8.99 µg/mL) | < 3 | 80 | CCSc1ncccc1CNc1ncc(C#N)c(NCC23CC4CC(C2)C(NC[C@H]2CC[C@H](O)CC2)C(C4)C3)n1 (stereo not given in full) | 
7 | 0.42 | < 1 | 11 | 70 | N#Cc1cnc(NCc2ccccc2OC(F)(F)F)nc1NCC12CC3CC(C1)C(NC[C@H]1CC[C@H](O)CC1)C(C3)C2 (stereo not given in full) | 
8 |  | > 100 | 140 |  | CS(=O)(=O)c1ncccc1CNc1ncc(C#N)c(NCC23CC4CC(C2)C(NC[C@H]2CC[C@H](O)CC2)C(C4)C3)n1 (stereo not given in full) | 
9 | < 1 |  |  | 41 | N#Cc1cnc(NCc2ccccc2OC(F)(F)F)nc1NCC12CC3CC(C1)C(NC1CCOCC1)C(C3)C2 (stereo not given) | 
10 | > 100 | > 100 |  |  | COc1nnccc1CNc1ncc(C#N)c(NCC23CC4CC(C2)C(NC[C@H]2CC[C@H](O)CC2)C(C4)C3)n1 (stereo not given in full) | 
11 | < 1 |  |  | 29 | CC(C)NC1C2CC3CC1CC(CNc1nc(NCc4ccccc4OC(F)(F)F)ncc1C#N)(C3)C2 (stereo not given) | 
12 | 1.4 | 1.1 (≈ 0.589 µg/mL) | 22 | 77 | N#Cc1cnc(NCc2ccccc2Cl)nc1NCC12CC3CC(C1)C(NC[C@H]1CC[C@H](O)CC1)C(C3)C2 (stereo not given in full) | 
13 | 0.38 |  |  | 64 | N#Cc1cnc(NCc2ccccc2OC(F)(F)F)nc1NCC12CC3CC(C1)C(N[C@H]1CC[C@H](O)CC1)C(C3)C2 (stereo not given in full) | 
14 | 0.66 |  |  | 43 | N#Cc1cnc(NCc2ccccc2OC(F)(F)F)nc1NCC12CC3CC(C1)C(N[C@H]1CC[C@@H](O)CC1)C(C3)C2 (stereo not given in full) | 
15 | 1.9 |  |  | 43 | N#Cc1cnc(NCc2ccccc2OC(F)(F)F)nc1NCC12CC3CC(C1)C(NC1CCCCC1)C(C3)C2 (stereo not given) | 
16 | 0.57 |  | 17 | 63 | N#Cc1cnc(NCc2ccccc2C(F)(F)F)nc1NCC12CC3CC(C1)C(NC[C@H]1CC[C@H](O)CC1)C(C3)C2 (stereo not given in full) | 
17 | 0.94 | 45 (≈ 24.6 µg/mL) | 16 | 92 | CSc1ccccc1CNc1ncc(C#N)c(NCC23CC4CC(C2)C(NC[C@H]2CC[C@H](O)CC2)C(C4)C3)n1 (stereo not given in full) | 
18 | 32 | > 100 | 170 |  | C[S+]([O-])c1ncccc1CNc1ncc(C#N)c(NCC23CC4CC(C2)C(NC[C@H]2CC[C@H](O)CC2)C(C4)C3)n1 (stereo not given in full) | 

Row | SMILES | IC50 [1] [nM] | solubility at 20 h, 130 µM [2] [µM] | IC50 [3] [nM] | activity at 20 min, 5 µM (CYP3A4) [%] | other results
19 | CSc1ncccc1CNc1ncc(C#N)c(NCC23CC4CC(C2)C(NC[C@H]2CC[C@H](O)CC2)C(C4)C3)n1 (stereo not given in full) | 0.44 | > 50 | 10 | 98 | Tmax [4]: 3.33 h; Cmax [5]: 12.4 ng/mL; MSD (Rattus norvegicus): 20 days; bioavailability [6]: 58.3%; Vd [7]: 12.9 L/kg; AUC(0-t) at 24 h [8]: 145 ng·h/mL; AUC(0-t) at 24 h [9]: 248 ng·h/mL; half-life [10]: 3.97 h; clearance [11]: 66.7 mL/min/kg
